High-throughput results deposited in PubChem by The Scripps Research Institute Molecular Screening Center.
Only some compounds are listed: those with a hit (about 3.3% of all), similar ones and a draw of the others.
TDP2 inh: TDP2 (human) inhibition, absorbance primary screen. AID 720702. hit rate 0.34% among 370,000. recombinant TDP2, T5PNP hydrolysis, p-nitrophenol absorbance 415 nm. inhibition, % at 12.8 µM;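 active means inhibition above the mean of all tested compounds plus 3 SD, set per campaign, cut at about 25% in these data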;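 further: 0% = DMSO with enzyme and 100% = buffer with substrate but no TDP2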
Target sequence (O95551 whole entry, looked up): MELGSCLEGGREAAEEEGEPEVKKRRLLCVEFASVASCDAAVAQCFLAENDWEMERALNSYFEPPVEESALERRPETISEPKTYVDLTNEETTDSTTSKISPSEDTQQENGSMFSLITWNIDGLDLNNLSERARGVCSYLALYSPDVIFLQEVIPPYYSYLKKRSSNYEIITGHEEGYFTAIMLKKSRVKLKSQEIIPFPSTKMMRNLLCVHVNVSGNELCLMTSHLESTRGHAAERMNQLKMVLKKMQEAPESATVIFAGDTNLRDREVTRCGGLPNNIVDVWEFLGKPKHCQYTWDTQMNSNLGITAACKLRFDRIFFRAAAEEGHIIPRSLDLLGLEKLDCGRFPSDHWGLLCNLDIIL
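System – recombinant human TDP2 · Quantity – TDP2 enzyme at 120 nM final · Doses – single concentration, 12.8 µM nominal, with 1% DMSO · Incubation – 2 h at 37 °C · Measured by – epi absorbance of p-nitrophenol freed from T5PNP by hydrolysis · Read-out – % inhibition relative to enzyme-containing and enzyme-free wells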
MBD2 DNA inh: inhibitors of human MBD2 binding to methylated oligonucleotide | TR-FRET | hit rate 0.31% among 370,000 | inhibition, % at 4.4 µM | Q9UBB5; in the data active means inhibition above about 13%
PRMT1 FP inh: blocks human protein arginine methyltransferase 1 | Q99873 | recombinant PRMT1, activity-based probe fluorescence polarization | inhibition, % at 2.79 µM | hit rate 1.3% among 370,000 | AID 652257;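 active means inhibition above about 21% made by adding two undisclosed values, limit read from the data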
UHRF1 binding: UHRF1 methyl-DNA binding inhibition; hit rate 0.75% among 370,000; UHRF1 binding to methylated oligo, TR-FRET; inhibition, % at 4.4 µM; AID 687016; Q96T88; in the data active means inhibition above about 21%;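 further: UHRF1 SRA domain binding a hemimethylated CpG hairpin DNA probe; 0% = median of test compound wells and 100% = reference inhibitor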
SIAE primary: inhibitors of human sialic acid acetylesterase SIAE. Q9HAT2. SIAE FP-Rh probe binding, fluorescence polarization. inhibition, % at 9.66 µM. hit rate 0.69% among 370,000;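 active means inhibition above a cutoff: mean of compounds within the control limits plus 3 SD of those, cut at about 17% in these data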;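 further: 0% = plate median of compound wells and 100% = probe without SIAE protein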
LEDGF integ inh: blocks HIV-1 LEDGF/p75-dependent DNA integration | TR-FRET IN-LEDGF/p75 DNA integration, Eu/Cy5 | hit rate 0.64% among 370,000 | inhibition, % at 3.7 µM | AID 743269;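 active means inhibition above the screen-wide mean plus 3 SD, cut at about 13% in these data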;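 further: signal is the Cy5 over europium emission ratio at 671 and 618 nm; 0% = plate median of compound wells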
TDP2 inh conf: confirmation of human TDP2 inhibitors; shares compounds with TDP2 inh; recombinant human TDP2, absorbance read-out; inhibition, % at 12.8 µM; hit rate 22% among 1,100; AID 743263; in the data active means inhibition above about 25%;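 further: 0% = vehicle with enzyme and 100% = no enzyme buffer only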
Starred values were filed as active, the others as inactive; x = no result given.

SMILES | TDP2 inh | MBD2 DNA inh | PRMT1 FP inh | UHRF1 binding | SIAE primary | LEDGF integ inh | TDP2 inh conf
COc1cccc(C(=O)n2ccc3ccc(-c4ccc5ccn(C(=O)c6cccc(OC)c6)c5c4)cc32)c1 | 5.8 | -4.7 | 0.0 | 0.8 | -8.5 | 2.2 | x
Cc1nc2ccccn2c1C(O)(c1ccccc1)c1ccccc1 | 1.6 | 1.1 | 3.2 | -0.1 | -0.4 | -0.1 | x
c1ccc(-c2noc(CN3CCN(c4ccccc4)CC3)n2)cc1 | 1.9 | -0.5 | 1.2 | -0.3 | -3.2 | -2.5 | x
O=C(NC(=O)c1ccccc1O)c1ccc2c(c1)CCO2 | 25.3* | 4.2 | -1.3 | -2.1 | 8.2 | -1.4 | 2.0
COCCn1c(SCC(=O)Nc2ccccc2C(F)(F)F)nc2ccccc2c1=O | -3.1 | 1.4 | -1.9 | -5.6 | -6.0 | 2.0 | x
CCN1CCCCC(NC(=O)c2ccc(F)cc2)C1=O (stereo not drawn) | 1.2 | -4.8 | 6.4 | 0.2 | -0.9 | -3.2 | x
Cc1noc(C)c1S(=O)(=O)N1CCCC(C(=O)NCc2ccccc2Cl)C1 (stereo not drawn) | 27.2* | 3.7 | 3.0 | 5.2 | 4.0 | 1.2 | 0.4
COCCCN1CCC2(CCC(c3ccccc3)CC2)C1=O (stereo not drawn) | -4.2 | -10.2 | -0.4 | -3.6 | 3.7 | -1.1 | x
Cc1cc(O)c(C=Nc2ccc(N3CCOCC3)cc2)c(C)c1Cl | 36.6* | 0.5 | 6.3 | 0.2 | 3.5 | 13.3 | 4.1
CC1=NN(c2ccccc2)C(=O)C1C(=O)c1cc([N+](=O)[O-])cc([N+](=O)[O-])c1 (stereo not drawn) | 46.7* | -1.7 | -1.1 | -9.4 | 6.0 | 4.1 | 10.5
COc1ccc(S[C@]2(C(=O)N3CCOCC3)CC(=O)N(P(=O)(OC)OC)[C@@H]2c2ccc(OC)cc2)cc1 | 0.6 | 2.6 | 13.0 | -0.3 | -0.7 | -1.7 | x
COC(=O)C[C@@H]1CC[C@H]2[C@@H](COc3ccc(NC(=O)c4cc(C)on4)cc3C(=O)N2C)O1 | 3.0 | 1.8 | 0.0 | 1.4 | 3.6 | 0.2 | x
COc1ccc(NC(=O)C2CCN(C(=O)[C@@H]3Cc4ccccc4CN3)CC2)cc1 | 27.9* | -4.6 | 2.4 | 0.7 | 3.9 | -1.1 | 2.0
Clc1ccc(OCCOc2ccc(Br)nc2Br)c(Cl)c1 | 1.4 | -2.5 | -2.6 | 0.0 | -2.0 | -0.1 | x
COc1cc2c(cc1OC)-c1cc3ccc4c(c3c[n+]1CC2)OCO4 | 25.6* | -22.5 | 56.8* | -66.6 | 8.1 | 4.7 | 9.1
CC(C)C1Cc2[nH]c(=O)c(C(=O)O)cc2CO1 (stereo not drawn) | 29.3* | 3.9 | 1.0 | -2.2 | -2.2 | -0.8 | 9.1
O=C(NCCSc1ccc(Cl)cc1)c1ccco1 | -1.3 | 2.5 | 1.6 | -1.1 | 7.5 | -2.4 | x
C=CCn1c(COc2ccc(C)cc2)nnc1SCC(=O)c1ccc(-c2ccccc2)cc1 | -9.2 | -1.2 | -2.2 | 2.7 | -2.3 | 4.0 | x
Cn1nccc1C(=O)N1CCC(Cc2ccccc2)CC1 | 44.6* | 3.0 | 0.5 | 2.9 | -4.3 | -7.8 | 3.3
COc1ccc(OC)c(C(=O)COC(=O)c2ccc(C)o2)c1 | 28.8* | 5.3 | 1.7 | 18.2 | 8.8 | 13.2 | 5.4
COc1ccc(NC(=S)N2CCC(NC(=O)c3cccc(C)c3)CC2)cc1 | 29.3* | 2.9 | -0.9 | -5.0 | 6.2 | -2.6 | 3.4
CC(=O)C(C(C)=O)C1(O)C(=O)c2ccccc2C1=O | 44.4* | -5.3 | 5.4 | -1.9 | -8.0 | -3.3 | 68.2*
COc1cccc(O[C@H]2C=C[C@@H](c3ccccc3)O[C@@H]2CO)c1 | 4.0 | -6.2 | 2.2 | 1.4 | -1.0 | -1.0 | x
O=C(NCCc1ccccc1)OCc1cn(-c2ccc(Cl)cc2)nn1 | 3.3 | -1.6 | -1.9 | 0.9 | -6.0 | 1.5 | x
O=C(OCCN1CCCC12CCC(c1ccccc1)CC2)c1ccccc1 (stereo not drawn) | 0.8 | -0.9 | 4.3 | -0.6 | -2.1 | 2.8 | x
CCOc1ccccc1NC(=O)C(NCCN(C)C)c1ccccc1 (stereo not drawn) | 27.3* | -0.6 | -0.5 | -0.2 | 5.5 | 1.4 | 12.7
Cc1cc2nc(/C=C/c3nc4cc(C)c(C)cc4[nH]3)[nH]c2cc1C | -16.1 | 1.1 | -0.6 | 2.5 | -3.7 | 3.9 | x
COc1ccc(CCn2c(N)c(C(=O)NCc3ccco3)c3nc4ccccc4nc32)cc1OC | 25.2* | -7.0 | 5.2 | -10.0 | -0.8 | -2.6 | 25.6*
CC(=O)NC1=NN(c2ccccc2)C(=O)C1 | 54.5* | 1.4 | 0.9 | 8.7 | 5.2 | 8.2 | 5.3
